# Assay outcomes (PubChem)
# PfG6PD inh – PfG6PD enzyme inhibitors, primary screen, biochemical, fluorescence intensity, uHTS; PfGluPho enzyme, NADPH resazurin-diaphorase fluorescence; 0.78% of 350,000 active; glucose-6-phosphate dehydrogenase-6-phosphogluconolactonase (Plasmodium falciparum 3D7); inhibition, % at 20 µM;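 active = inhibition reaching at least a set limit at 20 µM in the primary screen, cut at about 59% in these data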;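 note: 0% = DMSO wells with substrate and 100% = DMSO wells lacking glucose-6-phosphate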
# ABHD5-PLIN5 inh – ABHD5-PLIN5 interaction inhibitors, primary screen, cell lysate, split luciferase complementation, luminescence; Perilipin-5 (Homo sapiens) + 1-acylglycerol-3-phosphate O-acyltransferase ABHD5 (Homo …; Split G. princeps luciferase complementation, 4 h; inhibition, % at 4 µM; 0.78% of 360,000 active;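 active = inhibition above the mean inhibition across every tested compound plus 3 SD, cut at about 22% in these data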;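 note: 0% = DMSO only wells and the 100% control is not disclosed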
# MC4R ag barr – MC4R agonists recruiting beta-arrestin, primary screen, cell-based, luminescence, agonist arm of biased-ligand search | Melanocortin receptor 4 (Homo sapiens), P32245 | U2OS MC4R beta-arrestin complementation; percent of melanotan II response, DMSO zero | activation, % at 8.9 µM | 0.98% of 360,000 active | AID 540308, 2011;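 active = activation above a per-plate cutoff, the mean activation of sample wells on that plate plus 3 SD, cut at about 8% in these data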
# Target sequence (P32245 whole entry, looked up): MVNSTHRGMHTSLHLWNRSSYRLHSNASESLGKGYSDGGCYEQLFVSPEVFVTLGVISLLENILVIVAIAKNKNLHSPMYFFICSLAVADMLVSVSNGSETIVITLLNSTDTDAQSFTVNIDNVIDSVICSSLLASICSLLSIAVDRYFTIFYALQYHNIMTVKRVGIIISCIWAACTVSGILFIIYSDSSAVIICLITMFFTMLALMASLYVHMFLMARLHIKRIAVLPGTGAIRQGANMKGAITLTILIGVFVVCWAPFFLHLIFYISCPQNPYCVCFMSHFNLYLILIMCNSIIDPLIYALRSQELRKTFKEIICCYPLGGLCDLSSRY
# Beta2AR agonist – beta2AR agonists driving receptor internalization, primary screen, cell-based, FAP fluorogen, flow cytometry; response, % (test concentration not listed); Beta-2 adrenergic receptor (Homo sapiens), P07550; Am2.2-beta2AR cells; 0.43% of 340,000 active;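 active = response above a set limit, near 3 SD of response in nonfluorescent compounds, cut at about 42% in these data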
# Target sequence (P07550 whole entry, looked up): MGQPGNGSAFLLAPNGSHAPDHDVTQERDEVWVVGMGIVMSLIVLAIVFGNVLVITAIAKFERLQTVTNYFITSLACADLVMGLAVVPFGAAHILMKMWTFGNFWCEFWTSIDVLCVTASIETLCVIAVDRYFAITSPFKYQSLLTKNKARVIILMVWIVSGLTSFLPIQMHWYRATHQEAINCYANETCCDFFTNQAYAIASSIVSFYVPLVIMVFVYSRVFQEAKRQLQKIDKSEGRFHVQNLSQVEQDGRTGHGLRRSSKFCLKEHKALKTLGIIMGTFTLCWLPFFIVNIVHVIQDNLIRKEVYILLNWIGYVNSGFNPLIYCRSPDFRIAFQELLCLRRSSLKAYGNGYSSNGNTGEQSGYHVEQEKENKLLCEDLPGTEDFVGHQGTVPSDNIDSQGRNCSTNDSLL
# MC4R antagonist – MC4R antagonists of cAMP signaling, primary screen, cell-based, TR-FRET, antagonist arm of biased-ligand search. inhibition, % at 6.5 µM. MC4R-expressing cells, MTII-stimulated cAMP, LANCE TR-FRET. Melanocortin receptor 4 (Homo sapiens), P32245. 0.48% of 360,000 active. AID 540295, 2011;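 active = inhibition above its plate's cutoff, the mean of tested wells on that plate plus 3 SD, cut at about 29% in these data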;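 note: 0% = Melanotan II alone and 100% = Melanotan II plus saturating MCL0020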
#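 Material: U2OS-MC4R stable cell line | Reagent: Melanotan II challenge after compound preincubation | Doses: One concentration, 6.5 µM nominal | Incubation: 30-min compound preincubation, 1-h Melanotan II challenge, 1-h detection, room temperature | Signal: TR-FRET cAMP assay | Replicates: One well per compound, no replicates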
# B2AR ag CP1 – beta2AR agonists via receptor internalization, confirmation, cell-based, FAP fluorogen, flow cytometry, single point, cherry pick 1. shares compounds with Beta2AR agonist. Am2.2-beta2AR cells, FAP surface receptor; stronger effect = lower value. percent response (surface receptor), % at 10 µM. 25% of 1,100 active. AID 540358, 2011;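 active = surface receptor percent response at or below 58%, roughly 3 SD from nonfluorescent compounds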
# FAP fluor counter – fluorescence artifact in beta-2AR agonist FAP counterscreen | Am2.2 cells, FAP fluorogen flow cytometry; stronger effect = lower value | calls only at 10 µM | shares compounds with Beta2AR agonist | 1,100 tested, under 10 active | AID 588765;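 active = percent response below a set limit in fluorescence channel 1 and below 50% in channel 8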
# PfG6PD confirm – PfG6PD inhibitors, hit retest, confirmation, biochemical, fluorescence intensity, single concentration; shares compounds with PfG6PD inh; 34% of 2,400 active; AID 504753, 2011; recombinant PfGluPho, NADPH-diaphorase-resazurin fluorescence; inhibition, % at 20 µM;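 active = inhibition of at least 50% at 20 µM in any single replicate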;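 note: 0% = DMSO with substrate and 100% = DMSO lacking glucose-6-phosphate substrate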
# Diaph ctr 10uM – diaphorase inhibitors and chemical oxidizers, confirmation, counter-screen for P. falciparum G6PD inhibitor project, biochemical, fluorescence intensity, 10 µM NADPH | 39% of 820 active | shares compounds with PfG6PD inh | inhibition, % at 20 µM | diaphorase-coupled resazurin reduction, NADPH 10 uM;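 active = average inhibition reaching 50% or more with the compound at 20 µM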;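 note: resorufin red fluorescence formed as diaphorase reduces resazurin using NADPH; 0% = DMSO with enzyme and 100% = DMSO without enzyme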
# Diaphorase 30uM – diaphorase inhibitors and chemical oxidizers, confirmation, counter-screen for P. falciparum G6PD inhibitor project, biochemical, fluorescence intensity, 30 µM NADPH. inhibition, % at 20 µM. shares compounds with PfG6PD inh. Diaphorase/resazurin coupled assay, resorufin fluorescence. 29% of 820 active;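 active = inhibition averaging 50% or more, tested at 20 µM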;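 note: 0% = DMSO with enzyme and 100% = DMSO wells lacking diaphorase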
# U2OS cAMP counter – nonselective cAMP signaling inhibitors, parental cells, counter-screen for MC4R biased antagonist project, cell-based, TR-FRET, U2OS, forskolin, triplicate; shares compounds with MC4R antagonist; LANCE TR-FRET; inhibition, % at 6.5 µM; 26% of 1,600 active; AID 602193, 2012;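 active = mean inhibition over triplicates above the low-control well mean plus 3 SD, set per campaign, cut at about 13% in these data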;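 note: signal is single emission at 671 nm which falls as cellular cAMP rises; 0% = forskolin-stimulated wells and 100% = buffer without forskolin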
# MC4R cAMP antag – MC4R cAMP antagonists, retest, confirmation, cell-based, TR-FRET | shares compounds with MC4R antagonist | MC4R-expressing cells, MTII-stimulated cAMP | inhibition, % at 6.5 µM | 27% of 1,600 active; in the data active = inhibition above about 29%;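 note: 0% = agonist stimulated wells alone and 100% = agonist stimulated wells plus saturating reference antagonist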
# * = called active by the depositor; i = inactive; . = not tested or not shown. In the library only some 3% were active in any assay of this set; here they are far more common.
SMILES,PfG6PD inh,ABHD5-PLIN5 inh,MC4R ag barr,Beta2AR agonist,MC4R antagonist,B2AR ag CP1,FAP fluor counter,others
CC(C)Nc1ccc(Nc2ccnc3cc4ccccc4cc23)cc1,65.3*,10.3,8.5*,80.5*,-12.5,112.8,i,PfG6PD confirm=18.8
O=C1ON=C(c2ccccc2)/C1=C/c1cccnc1,-7.6,-8.1,-2.9,-2.9,6.3,100.0,i,
CCCCC(=O)Nc1ccc(C(=O)N(CC)c2ccccc2C)cc1,-8.2,-0.7,0.9,62.7*,30.2*,73.5,i,U2OS cAMP counter=2.1;MC4R cAMP antag=-8.7
O=C(Nc1cccc(Cl)c1)Nc1nc(-c2ccc(Cl)cc2)cs1,-13.0,-3.5,1.4,0.5,-7.9,.,.,
CC(C)(C(=O)O)c1ccc(C(O)CCCN2CCC(C(O)(c3ccccc3)c3ccccc3)CC2)cc1 (centres undefined),14.7,4.2,-0.2,-3.1,13.4,81.6,i,
O=c1c2ccc(Cl)cc2nc(-c2ccc([N+](=O)[O-])cc2)n1O,5.8,-11.8,-1.1,-2.5,2.4,.,.,
Cc1ccc(C(=O)c2ccccc2C(=O)OCC(=O)N2C(C)CCCC2C)cc1 (centres undefined),18.1,0.8,-2.5,3.6,-6.2,123.1,i,
CC1CCCN(C(C(=O)Nc2ccc3c(c2)OCO3)c2ccccc2)C1 (centres undefined),-1.5,4.3,-1.1,26.3,2.5,85.8,i,
O=C(Nc1cccc(Cl)c1)Nc1sccc1-c1nc2ccccc2s1,96.6*,-6.3,3.1,66.4*,11.2,116.2,i,PfG6PD confirm=-4.5
COc1cccc(/C=N/NC(=S)Nc2cccc(S(=O)(=O)N(C)C)c2)c1,66.7*,-7.5,-1.7,-1.9,11.8,131.3,i,PfG6PD confirm=0.7
CCCOc1ccc(C(=O)CCN2CCN(C(=O)OCC)CC2)cc1,15.1,7.3,-4.6,-1.0,10.2,.,.,
CC1CCN(S(=O)(=O)c2ccc(C(=O)N3CCCC3C(=O)O)cc2)CC1 (centres undefined),-0.1,11.0,-1.7,1.9,9.1,.,.,
CC1CN(Cc2c(O)ccc3c(=O)c(-c4ccccc4)coc23)CC(C)O1 (centres undefined),-15.0,6.4,2.0,-1.4,4.2,.,.,
CNCc1ccccc1Sc1cc(O)ccc1O,92.2*,6.5,-2.3,67.8*,11.8,88.8,i,PfG6PD confirm=96.7*;Diaph ctr 10uM=53.1*;Diaphorase 30uM=17.7
CCOc1cc(-c2c(C)c(C)nc(N)c2C#N)ccc1O,10.2,15.6,-1.9,8.8,-1.5,.,.,
CCSc1ncnc2c1oc1ccccc12,3.7,3.9,-0.3,-3.2,-1.7,.,.,
O=C(/C=C/c1ccc(N2CCCCC2)c([N+](=O)[O-])c1)c1ccc(S(=O)(=O)N2CCCC2)cc1,7.2,10.4,-1.9,2.5,8.1,.,.,
CCc1ccc(OCC(=O)Nc2ccc(-c3cc4ccccc4oc3=O)c(OC)c2)cc1,12.8,-6.2,-2.4,-8.0,-19.2,.,.,
CSCCCNC(=S)N(C)CC(=O)Nc1ccc(C)cc1,6.1,1.8,2.8,-4.8,7.6,.,.,
Cc1ccc(S(=O)(=O)N2[C@H](CC(=O)OCc3ccccc3)OC[C@@H]2C(C)C)cc1,.,-4.6,.,.,.,.,.,
Cc1nn(Cc2ccccc2)c(N)c1-c1ccccc1,-2.5,-2.0,-1.1,49.7*,-2.0,101.4,i,
O=C1N/C(=N\N=C\c2ccco2)SC1Cc1ccccc1[N+](=O)[O-] (centres undefined),0.6,-15.8,0.8,3.2,-1.9,.,.,
CCOc1ccc(CCN2C(=S)N([C@@H](Cc3ccc(O)cc3)CN3CCC[C@@H]3CN3C(=S)NC[C@@H]3Cc3ccc(O)cc3)C[C@@H]2Cc2ccc(O)cc2)cc1,.,16.6,.,.,.,.,.,
CC(=O)Nc1cc(-c2ccc(C(=O)N3CCOCC3)cc2)cn2c(-c3cccc(C(C)=O)c3)cnc12,.,-2.1,2.3,.,19.4,.,.,
O=C(NCC(c1cccs1)N1CCOCC1)c1ccccc1NS(=O)(=O)c1ccc(Cl)c([N+](=O)[O-])c1 (centres undefined),-29.4,-6.2,0.1,63.3*,29.5*,93.8,i,U2OS cAMP counter=4.2;MC4R cAMP antag=4.7
SMILES,PfG6PD inh,ABHD5-PLIN5 inh,MC4R ag barr,Beta2AR agonist,MC4R antagonist,B2AR ag CP1,FAP fluor counter,others
COc1ccc(OC)c(S(=O)(=O)N2CCCC(C(=O)NCc3cccnc3)C2)c1 (centres undefined),-14.2,1.1,0.5,71.3*,4.6,91.6,i,
Brc1ccc(NCc2cccc3ccccc23)nc1,9.4,-5.0,-0.1,2.0,-0.3,.,.,
Cc1ccc(S(=O)(=O)/N=C2\C=C(Nc3cccc(C(=O)O)c3)C(=O)c3ccccc32)c(C)c1,70.2*,-6.7,-3.9,12.9,-1.4,.,.,PfG6PD confirm=38.7
Cc1cc(S(=O)(=O)N2CCOCC2)ccc1OCC(=O)Nc1ccccc1F,-8.6,-5.2,-1.2,11.6,12.7,95.3,i,
CCNC(=O)C1(C)CCCN(C(=O)c2oc3ccccc3c2C)C1 (centres undefined),.,7.0,0.6,.,8.2,.,.,
Cc1cccc(OCc2nnc(-c3ccc(F)cc3)o2)c1,14.8,-11.3,-0.9,6.7,4.0,97.3,i,
Cc1ccc(/C=C/C(=O)NCCc2ccccc2)o1,75.1*,15.2,0.6,-3.5,2.7,.,.,PfG6PD confirm=14.6
CC(NCCC(c1ccccc1)c1ccccc1)c1ccccc1 (centres undefined),0.9,0.7,5.1,25.1,0.7,84.0,i,
